# From ChEMBL document CHEMBL4270616, “Asymmetrical meta-methoxylated diarylpentanoids: Rational design, synthesis and anti-cancer evaluation in-vitro” (Eur J Med Chem, 2018)
# Tests used:
# SW-620 [1] = assay: Induction of apoptosis in human SW620 cells assessed as live cells at 1.25 uM after 48 hrs by Annexin V-FITC/propidium iodide staining based flow cytometry (reference value: 96.26%); type: functional
# SW-620 [2] = assay: Induction of apoptosis in human SW620 cells assessed as late apoptotic cells at 1.25 uM after 72 hrs by Annexin V-FITC/propidium iodide staining based flow cytometry (reference value: 0.29%); type: functional
# SW-620 [3] = assay: Induction of apoptosis in human SW620 cells assessed as late apoptotic cells at 5 uM after 72 hrs by Annexin V-FITC/propidium iodide staining based flow cytometry (reference value: 0.29%); type: functional
# A549 = assay: Cytotoxicity against human A549 cells after 72 hrs by MTT assay; type: functional, cell-based; conditions: A549, 72 h
# Method in brief: (§1)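 Tumour lines kept in DMEM with 10% FBS and 1% penicillin/streptomycin at 37°C, 5% CO2. Seeded at 1500-5000 cells/well by doubling time and size, 24 h, then compound in DMSO-containing medium (final DMSO 0.1%) for 72 h. MTT (5 mg/mL) 4 h at 37°C, DMSO solubilisation, absorbance at 570 nm.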
# SW-620 [4] = assay: Anticlonogenic activity against human SW620 cells assessed as colony formation at 0.625 uM after 10 days by crystal violet staining based imaging analysis (reference value: 100%); type: functional
# Method in brief: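 SW620 cells seeded at 1000 cells/well in DMEM, left overnight at 37°C, 5% CO2, then exposed to compound for ten days with drug-containing medium renewed every three days. Cells were PBS-washed, fixed in 4% paraformaldehyde for 15 min, stained with 0.5% (w/v) crystal violet for 10 min, air-dried, photographed, and colonies quantified by image analysis.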
# SW-620 [5] = assay: Cell cycle arrest in human SW620 cells assessed as accumulation at G2/M phase at 1.25 uM after 24 hrs by propidium iodide staining based flow cytometry (reference value: 19%); type: functional
# SW-620 [6] = assay: Induction of apoptosis in human SW620 cells assessed as live cells at 2.5 uM after 48 hrs by Annexin V-FITC/propidium iodide staining based flow cytometry (reference value: 96.26%); type: functional
# SW-620 [7] = assay: Induction of apoptosis in human SW620 cells assessed as necrotic cells at 2.5 uM after 24 hrs by Annexin V-FITC/propidium iodide staining based flow cytometry (reference value: 0.15%); type: functional
# SW-620 [8] = assay: Induction of apoptosis in human SW620 cells assessed as necrotic cells at 2.5 uM after 48 hrs by Annexin V-FITC/propidium iodide staining based flow cytometry (reference value: 0.23%); type: functional
# SW-620 [9] = assay: Induction of apoptosis in human SW620 cells assessed as live cells at 2.5 uM after 24 hrs by Annexin V-FITC/propidium iodide staining based flow cytometry (reference value: 97.03%); type: functional
# SW-620 [10] = assay: Induction of apoptosis in human SW620 cells assessed as late apoptotic cells at 2.5 uM after 72 hrs by Annexin V-FITC/propidium iodide staining based flow cytometry (reference value: 0.29%); type: functional
# [11] = Cytotoxicity against human EJ28 cells after 72 hrs by MTT assay; type: functional, cell-based; conditions: EJ-28, 72 h; method in brief: as §1
# SW-620 [12] = assay: Induction of apoptosis in human SW620 cells assessed as live cells at 5 uM after 24 hrs by Annexin V-FITC/propidium iodide staining based flow cytometry (reference value: 97.03%); type: functional
# HT-1080 = assay: Cytotoxicity against human HT1080 cells after 72 hrs by MTT assay; type: functional, cell-based; conditions: HT-1080, 72 h; method in brief: as §1
# SW-620 [13] = assay: Induction of apoptosis in human SW620 cells assessed as early apoptotic cells at 5 uM after 48 hrs by Annexin V-FITC/propidium iodide staining based flow cytometry (reference value: 2.75%); type: functional
# SW-620 [14] = assay: Induction of apoptosis in human SW620 cells assessed as necrotic cells at 10 uM after 48 hrs by Annexin V-FITC/propidium iodide staining based flow cytometry (reference value: 0.23%); type: functional
# SW-620 [15] = assay: Induction of apoptosis in human SW620 cells assessed as necrotic cells at 10 uM after 24 hrs by Annexin V-FITC/propidium iodide staining based flow cytometry (reference value: 0.15%); type: functional
# NHDF = assay: Cytotoxicity against NHDF after 72 hrs by MTT assay; type: cell-based; conditions: Homo sapiens
# Method in brief: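 NHDF grown in DMEM with 5% FBS at 37°C, 5% CO2. Seeded at 1500-5000 cells/well, 24 h, then compound added in DMSO-containing medium (final DMSO 0.1%) for 72 h. MTT (5 mg/mL in medium) added for 4 h at 37°C, formazan dissolved in DMSO, absorbance read at 570 nm.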
# SW-620 [16] = assay: Induction of apoptosis in human SW620 cells assessed as early apoptotic cells at 10 uM after 24 hrs by Annexin V-FITC/propidium iodide staining based flow cytometry (reference value: 2.35%); type: functional
# SW-620 [17] = assay: Induction of apoptosis in human SW620 cells assessed as live cells at 5 uM after 48 hrs by Annexin V-FITC/propidium iodide staining based flow cytometry (reference value: 96.26%); type: functional
# SW-620 [18] = assay: Induction of apoptosis in human SW620 cells assessed as live cells at 10 uM after 24 hrs by Annexin V-FITC/propidium iodide staining based flow cytometry (reference value: 97.03%); type: functional
# SW-620 [19] = assay: Induction of apoptosis in human SW620 cells assessed as early apoptotic cells at 1.25 uM after 48 hrs by Annexin V-FITC/propidium iodide staining based flow cytometry (reference value: 2.75%); type: functional
# SW-620 [20] = assay: Induction of apoptosis in human SW620 cells assessed as early apoptotic cells at 1.25 uM after 72 hrs by Annexin V-FITC/propidium iodide staining based flow cytometry (reference value: 2.1%); type: functional
# SW-620 [21] = assay: Induction of apoptosis in human SW620 cells assessed as late apoptotic cells at 10 uM after 24 hrs by Annexin V-FITC/propidium iodide staining based flow cytometry (reference value: 0.43%); type: functional
# SW-620 [22] = assay: Induction of apoptosis in human SW620 cells assessed as necrotic cells at 5 uM after 48 hrs by Annexin V-FITC/propidium iodide staining based flow cytometry (reference value: 0.23%); type: functional
# SW-620 [23] = assay: Induction of ROS generation in human SW620 cells after 12 hrs by DCFDA staining based flow cytometry; type: functional, cell-based
# Method in brief: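 SW620 cells (2×10^5/well) adhered overnight and were loaded with 10 μM DCFDA in medium for 1 h, then washed twice with PBS. Compound exposure followed at several concentrations for 12 h, with untreated and hydrogen peroxide-treated controls. Harvested cells were resuspended in PBS and DCF fluorescence read by flow cytometry at ex 488/em 525 nm.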
# SW-620 [24] = assay: Induction of apoptosis in human SW620 cells assessed as necrotic cells at 1.25 uM after 72 hrs by Annexin V-FITC/propidium iodide staining based flow cytometry (reference value: 0.27%); type: functional
# SW-620 [25] = assay: Induction of apoptosis in human SW620 cells assessed as live cells at 10 uM after 72 hrs by Annexin V-FITC/propidium iodide staining based flow cytometry (reference value: 97.34%); type: functional
# SW-620 [26] = assay: Induction of apoptosis in human SW620 cells after 24 to 72 hrs by Annexin V-FITC/propidium iodide staining based flow cytometry; type: functional, cell-based
Compound,Activity (SW-620 [1]),Activity (SW-620 [2]),Activity (SW-620 [3]),IC50 (A549),Activity (SW-620 [4]),Activity (SW-620 [5]),Activity (SW-620 [6]),Activity (SW-620 [7]),Activity (SW-620 [8]),Activity (SW-620 [9]),Activity (SW-620 [10]),IC50 [11],Activity (SW-620 [12]),IC50 (HT-1080),Activity (SW-620 [13]),Activity (SW-620 [14]),Activity (SW-620 [15]),IC50 (NHDF),Activity (SW-620 [16]),Activity (SW-620 [17]),other results
COc1ccc(/C=C2\CCC/C(=C\c3cc(OC)c(OC)c(OC)c3)C2=O)cc1OC,82.82%,1.3%,93%,2900 nM,84.6%,20%,79.03%,0.27%,0.55%,86.22%,17.24%,1700 nM,55.03%,1100 nM,12%,1.3%,0.82%,5800 nM,40.33%,26.23%,Activity (SW-620 [18]): 46.2%; Activity (SW-620 [19]): 6.01%; Activity (SW-620 [20]): 4.06%; Activity (SW-620 [21]): 12.66%; Activity (SW-620 [22]): 1.55%; Activity (SW-620 [23]): Dose-dependent effect; Activity (SW-620 [24]): 0.35%; Activity (SW-620 [25]): 2.37%; Activity (SW-620 [26]): Dose-dependent effect
COc1ccc(/C=C2\CCC/C(=C\c3cccc(O)c3)C2=O)cc1OC,94.54%,1.82%,81.02%,4300 nM,93.4%,24%,91.27%,0.2%,0.44%,93.7%,4.57%,1800 nM,73.65%,1700 nM,12.04%,1.06%,0.23%,6800 nM,42.12%,36.63%,Activity (SW-620 [18]): 50.73%; Activity (SW-620 [19]): 4.11%; Activity (SW-620 [20]): 5.22%; Activity (SW-620 [21]): 7.42%; Activity (SW-620 [22]): 2.86%; Activity (SW-620 [23]): Dose-dependent effect; Activity (SW-620 [24]): 0.63%; Activity (SW-620 [25]): 2.19%; Activity (SW-620 [26]): Dose-dependent effect
